Measurements from different studies.
Compare with care: the assays were run in different laboratories.
Cell line: HCT-116
Observed: cell growth or viability

SMILES | technique | time | IC50
O=C1CS/C(=N\c2cc(C(F)(F)F)ccc2-c2nnc(N3C(=O)CS/C3=N\c3ccc(Cl)cc3)s2)N1c1ccc(Cl)cc1 | MTT | – | 46.2 µM
Cc1cc2c(C(N)=O)cncc2n1-c1nc2c(c(NCc3ccccc3)n1)CCCN2 | ATP luminescence | 72 h | 1.2 µM
FC(F)(F)c1cc(OCc2cc(-c3ccccn3)no2)c2ccccc2n1 | MTS | 72 h | > 100 µM
O=C(CSc1nc2ccccc2s1)N/N=C/c1ccc(OCC(=O)Nc2cccc(Cl)c2)cc1 | MTS | 72 h | > 100 µM
O=C1CS/C(=N\c2cc(C(F)(F)F)ccc2-c2nnc(N3C(=O)CS/C3=N\c3ccc(F)c(O)c3)s2)N1c1ccc(F)c(O)c1 | MTT | – | 21.2 µM
Clc1ccc(Cn2nc(-c3nc(-c4ccccc4)no3)c3ccccc32)c(Cl)c1 | – | 48 h | 324 µM
CC(=O)OC[C@H]1O[C@@H](n2cc(Cn3c(C(C)=O)nc4ccccc43)nn2)[C@H](OC(C)=O)[C@@H](OC(C)=O)[C@H]1OC(C)=O | LDH | 48 h | 6.49 µM
COc1cccc2c1C(=O)c1c(O)c3c(c(O)c1C2=O)C[C@@](O)(C(=O)CO)C[C@@H]3O[C@H]1C[C@H](N)[C@H](O)[C@H](C)O1 | MTT | 24 h | 10.5 µM
Clc1ccc(-c2cc(CNc3cccc4cccnc34)on2)c(Cl)c1 | MTS | 72 h | > 100 µM
Cc1cc2c(C(=O)O)cccc2n1-c1nc2c(c(NCc3ccccc3)n1)CCCN2 | ATP luminescence | 72 h | 0.4 µM
O=C1Nc2ccccc2C1=Nc1cccc(Cl)c1 | MTT | 48 h | > 100 µM
O=[N+]([O-])c1cc(Br)c(O)c(C=NNc2ccccc2)c1 | MTT | 24 h | 11.7 µM
COc1ccc2c(-c3ncc(-c4ccccc4)o3)nn(Cc3ccccc3)c2c1 | – | 48 h | 80.9 µM
COc1cccc2c1C(=O)c1c(O)c3c(c(O)c1C2=O)C[C@@](O)(C(=O)CO)C[C@@H]3O[C@H]1C[C@H](N)[C@H](O)[C@H](C)O1 | – | 96 h | 0.00382 µM
O=C(CCc1ccc(Cl)cc1)N1C(=O)C(=Nc2ccc(Cl)cc2Br)c2ccccc21 | MTT | 48 h | 23.2 µM
O=P1(c2ccccc2)CCCCC1 | MTT | 72 h | > 100 µM
CC(C)CNC(=S)N/N=C/c1cccc2cc3ccccc3nc12 | MTT | 48 h | > 50 µM
O=c1cc(OCc2cc(-c3ccccc3)no2)c2ccccc2o1 | MTS | 72 h | > 100 µM
Cc1nnc(-c2nn(Cc3ccc(Cl)cc3Cl)c3ccccc23)o1 | – | 48 h | 48.4 µM
O=C(CSc1nc2ccccc2s1)N/N=C/c1ccc(OCC(=O)Nc2ccc([N+](=O)[O-])cc2)cc1 | MTS | 72 h | 52.9 µM
Cc1cc2c(C(N)=O)cccc2n1-c1nc(NCc2ccccc2)c2c(n1)NC(C)CC2 (stereo not shown) | ATP luminescence | 72 h | 0.9 µM
O=C1Nc2ccccc2C1=Nc1ccccc1Br | MTT | 48 h | > 100 µM
CCOC(=O)c1cc(C)n(Cn2cnc3ccccc32)n1 | MTT | 24 h | 47.9 µM
Cc1ccc(NC(=O)Cn2cc(COc3ncnc4[nH]cnc34)nn2)c(C)c1 | MTT | – | > 100 µM
O=C1/C(=C/c2ccc3ccccc3c2O)NC(=S)N1c1ccccc1 | MTT | – | 7.25 µg/mL
O=C1CS/C(=N\c2cc(C(F)(F)F)ccc2-c2nnc(N3C(=O)CS/C3=N\c3cc(O)cc(Br)c3)s2)N1c1cc(O)cc(Br)c1 | MTT | – | 78.1 µM
Fc1ccc2c(-c3nnc(Cc4ccccc4)[nH]3)nn(Cc3ccc(Cl)cc3Cl)c2c1 | – | 48 h | 22 µM
O=C1Nc2ccccc2C1=Nc1ccccc1I | MTT | 48 h | 31.5 µM

SMILES | technique | time | IC50
O=C1/C(=C/c2ccc(O)cc2O)NC(=S)N1c1ccccc1 | MTT | – | 91.3 µg/mL
O=[N+]([O-])c1cc(I)c(O)c(C=NNc2ccc(Br)cc2)c1 | MTT | 24 h | 15.3 µM
Cc1cc(C)n(Cn2ccnc2)n1 | MTT | 24 h | 21.3 µM
COc1cccc2c1C(=O)c1c(O)c3c(c(O)c1C2=O)C[C@@](O)(C(=O)CO)C[C@@H]3O[C@H]1C[C@H](N)[C@H](O)[C@H](C)O1 | MTT | 72 h | 0.2 µM
COc1ccc(N(Cc2csc(-c3ccc(C)cc3)n2)C(=O)CCCCCC(=O)NO)cc1 | MTT | 72 h | 1.19 µM
Cc1cccc(N=C2C(=O)Nc3ccccc32)c1 | MTT | 48 h | > 100 µM
Cc1cc(NS(=O)(=O)c2ccc(NC(=O)/C(C#N)=C/c3ccc(N4CCCC4)cc3)cc2)no1 | MTT | 48 h | 98.6 µM
COc1ccc2c(-c3nc(-c4ccccc4)no3)nn(Cc3ccncc3)c2c1 | – | 48 h | 10.8 µM
C#Cc1cccc(Nc2ncnc3cc(OCCOC)c(OCCOC)cc23)c1 | LDH | 48 h | 5.14 µM
CNC(=S)N/N=C/c1cccc2cc3ccccc3nc12 | MTT | 48 h | 21.8 µM
Cc1c2c(nn1C)CSCc1cc(n(C)n1)CSc1cc(c3ccccc3c1)OCCCc1c(C(=O)O)n(C)c3c-2c(Cl)ccc13 | CCK-8 | – | 25 µM
Cc1ccc(CN2C(=O)C(=Nc3c(C(C)C)cccc3C(C)C)c3ccccc32)cc1 | MTT | 48 h | 30.9 µM
COc1cccc2c1C(=O)c1c(O)c3c(c(O)c1C2=O)C[C@@](O)(C(=O)CO)C[C@@H]3O[C@H]1C[C@H](N)[C@H](O)[C@H](C)O1 | ATP luminescence | 72 h | 0.98 µM
Cc1cc2c(C(N)=O)cccc2n1-c1nc2c(c(NCc3cccc(O)c3)n1)CCCN2 | ATP luminescence | 72 h | 0.7 µM
O=C(C=Cc1ccc(OCCOc2ccc(C=CC(=O)c3cccs3)cc2)cc1)c1cccs1 | MTT | 48 h | 17.1 µM
O=C1C(=Nc2ccc(Cl)cc2)c2ccccc2N1Cc1ccc(Br)cc1 | MTT | 48 h | 21.4 µM
O=[N+]([O-])c1ccc(O)c(C=NNc2ccc(Cl)cc2)c1 | MTT | 24 h | 11 µM
O=C(C=Cc1cccs1)c1ccc(OCCCCOc2ccc(C(=O)C=Cc3cccs3)cc2)cc1 | MTT | 48 h | 356 µM
FC(F)(F)c1ccc(-c2cc(COc3cc(C(F)(F)F)nc4ccccc34)on2)cc1 | MTS | 72 h | > 100 µM
CN1CCc2c(c3ccccc3n2Cc2ccc(C(=O)NO)cc2)C1 | CCK-8 | 48 h | 12 µM
O=C1CS/C(=N\c2cc(C(F)(F)F)ccc2-c2nnc(N3C(=O)CS/C3=N\c3cccc(Cl)c3)s2)N1c1cccc(Cl)c1 | MTT | – | 57.1 µM
CC(C)c1ccc(/C=C2\N=C(SCC(=O)O)N(c3ccccc3)C2=O)cc1 | MTT | – | 44.3 µg/mL
O=C1CS/C(=N\c2ccccc2O)N1c1nnc(-c2ccc(C(F)(F)F)cc2/N=C2\SCC(=O)N2c2ccccc2O)s1 | MTT | – | 40.5 µM
CC(=O)O[C@@H]1[C@@H](OC(C)=O)[C@H](OC(C)=O)CO[C@H]1n1cc(Cn2c(C(=O)/C=C/c3ccc(F)cc3)nc3ccccc32)nn1 | LDH | 48 h | 9.97 µM
Cc1cc(NS(=O)(=O)c2ccc(NC(=O)/C(C#N)=C/c3ccc(N4CCCCC4)cc3)cc2)no1 | MTT | 48 h | 14.5 µM
Cc1ccc(CN2C(=O)C(=Nc3cccc(Cl)c3)c3ccccc32)cc1 | MTT | 48 h | 1.05 µM
N/C(=N\O)c1ccc(-c2cc(CNc3cccc4cccnc34)on2)cc1 | MTS | 72 h | > 100 µM
